The source of these data is ChEMBL document CHEMBL3774355, “Quinoxalinone (Part II). Discovery of (Z)-3-(2-(pyridin-4-yl)vinyl)quinoxalinone derivates as potent VEGFR-2 kinase inhibitors” (Bioorg Med Chem, 2016).

One experiment relates to HeLa. Description: Cytotoxicity against human HeLa cells assessed as growth inhibition after 24 hrs by MTT assay. The class given is functional, cell-based.
Conditions: not given
In a few lines: (§1)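 Cells seeded at 8000/well in RPMI-1640 with 10% heat-inactivated FBS and left to adhere 10 h. Compound then added in RPMI-1640 with 1% FBS and 0.1% DMSO for 24 h at 37 °C. MTT added for 4 h, formazan dissolved in DMSO, OD read at 590 nm. Inhibition calculated relative to control and zero-setting wells; IC50 derived from inhibition ratios; two experiments in triplicate.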
For the compound `Cc1nc2ccccc2nc1OCC(=O)Nc1ccc(Cl)cc1`, the IC50 was more than 100 µM.

For `Cc1ccc(NC(=O)COc2nc3ccccc3nc2C)cc1`, the IC50 was 74.6 µM.

As for `Cc1ccc(C(=O)Nc2ccc(Cn3c(=O)c(C)nc4ccccc43)cc2)cc1`, the IC50 is more than 100 µM.

Regarding `COc1cc2nc(/C=C\c3ccncc3)c(=O)n(CC(=O)Nc3ccccc3)c2cc1OC`, the IC50 is more than 100 µM.

Consider `Cc1nc2ccccc2n(Cc2ccc(NC(=O)c3ccc(Cl)cc3)cc2)c1=O`, for which the IC50 was more than 100 µM.

In the case of `COc1ccc(NC(=O)Cn2c(=O)c(/C=C\c3ccncc3)nc3ccccc32)cc1OC`, the IC50 is more than 100 µM.

`O=C(Cn1c(=O)c(/C=C\c2ccncc2)nc2ccccc21)Nc1ccccc1`: the IC50 was more than 100 µM.

With `Cc1ccccc1NC(=O)Cn1c(=O)c(/C=C\c2ccncc2)nc2ccccc21`, the 50% inhibitory concentration (IC50) is more than 100 µM.

The test system of another experiment is K562. Description: Cytotoxicity against human K562 cells assessed as growth inhibition after 24 hrs by MTT assay. It counts as functional, cell-based. The note with it: K562, 24 h. In a few lines: as §1
For the compound `Cc1nc2ccccc2nc1OCC(=O)Nc1ccc(Cl)cc1`, the IC50 is more than 100 µM.

As for `Cc1ccc(NC(=O)COc2nc3ccccc3nc2C)cc1`, the IC50 is more than 100 µM.

With `Cc1ccc(C(=O)Nc2ccc(Cn3c(=O)c(C)nc4ccccc43)cc2)cc1`, the IC50 was more than 100 µM.

Consider `COc1cc2nc(/C=C\c3ccncc3)c(=O)n(CC(=O)Nc3ccccc3)c2cc1OC`, for which the IC50 was more than 100 µM.

Turning to `Cc1nc2ccccc2n(Cc2ccc(NC(=O)c3ccc(Cl)cc3)cc2)c1=O`, the IC50 was more than 100 µM.

On to `COc1ccc(NC(=O)Cn2c(=O)c(/C=C\c3ccncc3)nc3ccccc32)cc1OC`, for which the IC50 amounted to 55.2 µM.

On to `O=C(Cn1c(=O)c(/C=C\c2ccncc2)nc2ccccc21)Nc1ccccc1`, for which the IC50 was found to be 55.5 µM.

Regarding `Cc1ccccc1NC(=O)Cn1c(=O)c(/C=C\c2ccncc2)nc2ccccc21`, the IC50 was more than 100 µM.

The next experiment deals with MCF7. In words: Cytotoxicity against human MCF7 cells assessed as growth inhibition after 24 hrs by MTT assay. It counts as functional, cell-based. The note with it: MCF7, 24 h. The essentials: as §1
Take `Cc1nc2ccccc2nc1OCC(=O)Nc1ccc(Cl)cc1`: the concentration for half-maximal inhibition (IC50) was more than 100 µM.

Take `Cc1ccc(NC(=O)COc2nc3ccccc3nc2C)cc1`: the IC50 was more than 100 µM.

`Cc1ccc(C(=O)Nc2ccc(Cn3c(=O)c(C)nc4ccccc43)cc2)cc1`: the IC50 is more than 100 µM.

For `COc1cc2nc(/C=C\c3ccncc3)c(=O)n(CC(=O)Nc3ccccc3)c2cc1OC`, the IC50 was more than 100 µM.

In the case of `Cc1nc2ccccc2n(Cc2ccc(NC(=O)c3ccc(Cl)cc3)cc2)c1=O`, the IC50 was 47.6 µM.

Turning to `COc1ccc(NC(=O)Cn2c(=O)c(/C=C\c3ccncc3)nc3ccccc32)cc1OC`, the IC50 was more than 100 µM.

As for `O=C(Cn1c(=O)c(/C=C\c2ccncc2)nc2ccccc21)Nc1ccccc1`, the IC50 was more than 100 µM.

With `Cc1ccccc1NC(=O)Cn1c(=O)c(/C=C\c2ccncc2)nc2ccccc21`, the IC50 is more than 100 µM.

Tested on in the next experiment: not listed separately
Description: Cytotoxicity against human BEAS2B cells assessed as growth inhibition after 24 hrs by MTT assay. It counts as cell-based. The following applies: BEAS-2B. The essentials:
as §1
Consider `Cc1nc2ccccc2nc1OCC(=O)Nc1ccc(Cl)cc1`, for which the IC50 was more than 100 µM.

In the case of `Cc1ccc(NC(=O)COc2nc3ccccc3nc2C)cc1`, the IC50 was more than 100 µM.

For the compound `Cc1ccc(C(=O)Nc2ccc(Cn3c(=O)c(C)nc4ccccc43)cc2)cc1`, the IC50 is more than 100 µM.

`COc1cc2nc(/C=C\c3ccncc3)c(=O)n(CC(=O)Nc3ccccc3)c2cc1OC`: the IC50 is more than 100 µM.

As to `Cc1nc2ccccc2n(Cc2ccc(NC(=O)c3ccc(Cl)cc3)cc2)c1=O`, the IC50 is more than 100 µM.

For the compound `COc1ccc(NC(=O)Cn2c(=O)c(/C=C\c3ccncc3)nc3ccccc32)cc1OC`, the IC50 was more than 100 µM.

For `O=C(Cn1c(=O)c(/C=C\c2ccncc2)nc2ccccc21)Nc1ccccc1`, the IC50 was more than 100 µM.

Regarding `Cc1ccccc1NC(=O)Cn1c(=O)c(/C=C\c2ccncc2)nc2ccccc21`, the IC50 was more than 100 µM.

Tested on in another experiment: not listed separately
In words: Cytotoxicity against human 3AO cells assessed as growth inhibition after 24 hrs by MTT assay. The class given is functional, cell-based.
Conditions: not given
In a few lines: as §1
Consider `Cc1nc2ccccc2nc1OCC(=O)Nc1ccc(Cl)cc1`, for which the IC50 is more than 100 µM.

Regarding `Cc1ccc(NC(=O)COc2nc3ccccc3nc2C)cc1`, the IC50 was more than 100 µM.

Take `Cc1ccc(C(=O)Nc2ccc(Cn3c(=O)c(C)nc4ccccc43)cc2)cc1`: the IC50 is more than 100 µM.

In the case of `COc1cc2nc(/C=C\c3ccncc3)c(=O)n(CC(=O)Nc3ccccc3)c2cc1OC`, the IC50 was determined as 55.6 µM.

For `Cc1nc2ccccc2n(Cc2ccc(NC(=O)c3ccc(Cl)cc3)cc2)c1=O`, the IC50 is more than 100 µM.

`COc1ccc(NC(=O)Cn2c(=O)c(/C=C\c3ccncc3)nc3ccccc32)cc1OC`: the IC50 was more than 100 µM.

Regarding `O=C(Cn1c(=O)c(/C=C\c2ccncc2)nc2ccccc21)Nc1ccccc1`, the IC50 is more than 100 µM.

As to `Cc1ccccc1NC(=O)Cn1c(=O)c(/C=C\c2ccncc2)nc2ccccc21`, the IC50 stood at 69.7 µM.

Tested on in a further experiment: not listed separately
Description: Cytotoxicity against human PC3 cells assessed as growth inhibition after 24 hrs by MTT assay. It counts as functional, cell-based. The following applies: PC-3, 24 h. In a few lines:
as §1
For the compound `Cc1nc2ccccc2nc1OCC(=O)Nc1ccc(Cl)cc1`, the IC50 worked out at 68 µM.

`Cc1ccc(NC(=O)COc2nc3ccccc3nc2C)cc1`: the IC50 is more than 100 µM.

`Cc1ccc(C(=O)Nc2ccc(Cn3c(=O)c(C)nc4ccccc43)cc2)cc1`: the IC50 is more than 100 µM.

Turning to `COc1cc2nc(/C=C\c3ccncc3)c(=O)n(CC(=O)Nc3ccccc3)c2cc1OC`, the IC50 is more than 100 µM.

Regarding `Cc1nc2ccccc2n(Cc2ccc(NC(=O)c3ccc(Cl)cc3)cc2)c1=O`, the IC50 turned out to be 39.6 µM.

As for `COc1ccc(NC(=O)Cn2c(=O)c(/C=C\c3ccncc3)nc3ccccc32)cc1OC`, the IC50 was more than 100 µM.

For the compound `O=C(Cn1c(=O)c(/C=C\c2ccncc2)nc2ccccc21)Nc1ccccc1`, the IC50 was more than 100 µM.

In the case of `Cc1ccccc1NC(=O)Cn1c(=O)c(/C=C\c2ccncc2)nc2ccccc21`, the IC50 is more than 100 µM.
